# From PubChem BioAssay
# TRPC6 inh: mouse TRPC6 channel inhibitors, primary screen, cell-based, HEK293, membrane potential dye. Short transient receptor potential channel 6 (Mus musculus), Q61143. ACh-evoked depolarization; hits give low values. B-score at 10 µM. 310,000 tested, 1.1% active;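 active = B-score under library mean minus 3 SD, initial fluorescence not abnormally high, positive integrated signal ratio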;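 also: B-score derived from integrated fluorescence ratio over the kinetic read; more negative B-score means stronger inhibition of depolarization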
# Target sequence (Q61143 whole entry, looked up): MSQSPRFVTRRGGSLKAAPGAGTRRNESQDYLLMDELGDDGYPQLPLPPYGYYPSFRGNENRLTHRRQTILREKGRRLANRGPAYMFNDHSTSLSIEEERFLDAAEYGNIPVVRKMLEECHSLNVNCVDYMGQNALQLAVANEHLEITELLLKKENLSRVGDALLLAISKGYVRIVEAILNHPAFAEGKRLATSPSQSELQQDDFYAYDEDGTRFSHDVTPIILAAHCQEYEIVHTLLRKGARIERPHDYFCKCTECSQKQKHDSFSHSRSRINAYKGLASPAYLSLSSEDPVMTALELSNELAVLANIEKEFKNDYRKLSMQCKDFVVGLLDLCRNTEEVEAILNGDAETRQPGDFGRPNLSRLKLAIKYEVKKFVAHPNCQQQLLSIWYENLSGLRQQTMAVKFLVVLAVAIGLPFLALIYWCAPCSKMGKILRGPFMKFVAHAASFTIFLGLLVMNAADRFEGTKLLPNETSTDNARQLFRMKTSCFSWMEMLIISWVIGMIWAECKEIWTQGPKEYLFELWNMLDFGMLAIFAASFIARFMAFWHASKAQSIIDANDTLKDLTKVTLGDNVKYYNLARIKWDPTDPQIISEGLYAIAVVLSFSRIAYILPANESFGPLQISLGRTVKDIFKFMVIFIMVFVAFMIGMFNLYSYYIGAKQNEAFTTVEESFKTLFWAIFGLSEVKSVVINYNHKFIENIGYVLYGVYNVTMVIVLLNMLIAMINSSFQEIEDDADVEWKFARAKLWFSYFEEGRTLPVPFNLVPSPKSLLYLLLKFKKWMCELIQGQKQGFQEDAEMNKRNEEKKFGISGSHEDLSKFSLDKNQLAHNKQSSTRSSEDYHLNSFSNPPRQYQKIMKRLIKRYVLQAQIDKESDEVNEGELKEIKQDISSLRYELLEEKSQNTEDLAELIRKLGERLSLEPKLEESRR
# TRPC4 agonist: activators of mouse TRPC4 channel, primary screen, Fluo4 calcium, HEK293 TRPC4beta/mu-opioid cells. 310,000 tested, 0.49% active. Short transient receptor potential channel 4 (Mus musculus), Q9QUQ5. AID 2237, 2010. Fluo4 calcium fluorescence; hits give high values. B-score at 10 µM;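 active = B-score above 5 SD of library B-scores, and initial fluorescence ratio not above library mean plus 5 SD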;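 also: positive B-score marks a calcium rise read as TRPC4 activation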
#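 Test system: HEK293 cells stably co-expressing mouse TRPC4beta and mu-opioid receptor | Schedule: Fluo4 dye loading 45 min at room temperature, 110 s recording | Measured by: Kinetic Fluo4 calcium fluorescence, 5 s baseline at 1 Hz | Evaluation: B score of integrated ratio | Controls: Buffer (low) and maximal DAMGO (high)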
# TRPC4 potent: positive allosteric modulators of TRPC4, primary screen, cell-based, mouse TRPC4beta, HEK293 mu-opioid, Fluo-4 calcium; AID 2227, 2009; B-score at 10 µM; DAMGO EC20, Fluo-4 Ca2+ flux; hits give high values; 310,000 tested, 0.42% active;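 active = B-score of calcium response area above 5 SD of library B-scores, with initial fluorescence ratio within 5 SD of library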;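 also: B-score of integrated fluorescence ratio over time as area under calcium response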
# TRPC6 act: mouse TRPC6 channel activators, primary screen, cell-based, HEK293, membrane potential dye. HEK293-TRPC6 membrane potential dye fluorescence; hits give high values. AID 2550, 2010. B-score at 10 µM. 310,000 tested, 0.13% active. Short transient receptor potential channel 6 (Mus musculus), Q61143;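 active = B-score of the integrated fluorescence ratio above library mean plus 3 SD, and starting fluorescence ratio within library mean plus 5 SD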;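 also: higher score means more depolarization so channel activation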
# TRPC4 block: inhibitors of mouse TRPC4 channel, primary screen, Fluo4 calcium, HEK293 TRPC4beta/mu-opioid cells. 300,000 tested, 0.39% active. Short transient receptor potential channel 4 (Mus musculus), Q9QUQ5. AID 2247, 2010. B-score at 10 µM. DAMGO-evoked Fluo4 calcium flux; hits give low values;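 active = B-score over 3 SD under the library average, no early fluorescence shift, positive overall ratio signal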
#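 Assay system: TRPC4beta/mu-opioid receptor HEK293 cell line; compound dosing: single concentration per test compound; detection: Fluo4 Ca2+ flux fluorescence; evaluation: per-well B score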
# Active calls of the source: *; i = inactive; . = not tested or not shown. Only some compounds are listed: those with a hit (about 2.3% of all), similar ones and a draw of the others.
SMILES,TRPC6 inh,TRPC4 agonist,TRPC4 potent,TRPC6 act,TRPC4 block
CS(=O)(=O)N(CC(=O)NCCSCc1cccc(Cl)c1)c1ccccc1F,i,i,i,i,i
CCC(C)(C)NC(=O)C(c1sccc1C)N(Cc1ccco1)C(=O)c1csnn1 (configuration not stated),-5.8*,i,i,i,i
Cc1ccc(NC(=O)NCC(c2ccccc2)N(C)C)cc1 (configuration not stated),i,46*,i,i,i
O=C1CCN(Cc2ccccc2)CCN1[C@H](COc1ccccc1)Cc1ccccc1,i,65*,i,i,.
COc1cc(OC)cc(C(=O)NC2CCCN(Cc3ccc(Cl)cc3)C2)c1 (configuration not stated),i,92*,i,i,i
O=C(CSCc1cc(=O)n2ccsc2n1)Nc1ccccc1,i,i,i,i,i
O=C(NCc1ccccn1)C1CCCN(Cc2cnn(-c3ccccc3)c2-n2cccc2)C1 (configuration not stated),i,53*,i,i,.
Cn1c(C(=O)NN)cc2cc(OCc3ccccc3)ccc21,i,i,i,i,i
CC(OC(=O)CNC(=O)c1cccs1)C(=O)Nc1ccc(S(N)(=O)=O)cc1 (configuration not stated),i,i,i,i,i
COc1cc(OC)c(C(=O)Nc2ccc(C(=O)c3ccccc3)cc2)cc1OC,i,i,i,i,i
O=C(Nc1nc2c(s1)CN(Cc1ccccc1)CC2)c1c(F)cccc1F,i,i,17*,i,i
COc1cc(OC)c(OC)cc1CCC(C)NC(=O)Cc1ccccc1 (configuration not stated),i,i,i,i,i
O=[N+]([O-])c1cc(C(F)(F)F)ccc1NC1CCN(Cc2ccccc2)C1 (configuration not stated),i,i,50*,i,i
O=C(COC(=O)c1ccccn1)Nc1nc(-c2ccccc2)cs1,i,i,i,i,-6*
Cc1ccccc1C(=O)Nc1ccnn1C1CCN(C2CCSCC2)CC1,i,i,i,i,i
CSc1ccc(C(=O)NCC(c2ccco2)N(C)C)cc1[N+](=O)[O-] (configuration not stated),i,293*,i,i,i
CCCn1c(=N)n(CC(=O)c2ccc([N+](=O)[O-])cc2)c2ccccc21,i,i,i,i,i
CCc1ccc(-n2c(SCC(=O)Nc3cccc(S(=O)(=O)NC4=NCCCCC4)c3)nc3ccccc3c2=O)cc1,i,i,i,i,i
CCOc1ccc(/C=C(\C)C(=O)c2c(C)cc(C)[nH]c2=O)cc1,i,i,i,i,i
O=C(Nc1ccccc1)C1=C[C@H](c2ccc3c(c2)OCO3)C[C@H](OCc2ccc(CO)cc2)O1,i,i,10*,i,i
CCOC(=O)C(C)c1n[nH]c(=O)c2ccccc12 (configuration not stated),i,i,13*,i,i
CCOC(=O)c1ccc(N=C2C(=S)N(c3ccc(C(=O)OCC)cc3)C(=N)N2/N=C/c2ccccc2)cc1,i,i,17*,i,i
O=C(CNC(=O)c1ccccc1F)N/N=C/c1ccc2c(c1)OCO2,i,i,i,i,i
CCCCN(C)CCNC(=O)c1cc(-c2cccnc2)nc2ccc(S(=O)(=O)N3CCC(C)CC3)cc12,i,57*,i,i,i
Cc1ccc(NC(=S)N2CCCCC2)cc1C,i,i,i,i,i
SMILES,TRPC6 inh,TRPC4 agonist,TRPC4 potent,TRPC6 act,TRPC4 block
CCN(CC(=O)Nc1ccccc1C(F)(F)F)C(=O)c1ccc(=O)n(Cc2ccccc2)n1,i,i,i,i,i
O=C(c1ccccc1)c1ccc(C(=O)N2CCCC(C(F)(F)F)C2)cc1 (configuration not stated),i,i,i,i,i
CCn1c(=O)n(CC)c2cc(N3CCCC3)c(NC(=O)c3c(F)cccc3F)cc21,i,i,i,i,i
Oc1cccc(CCC2CCCCN2Cc2cn[nH]c2-c2ccc3c(c2)OCO3)c1 (configuration not stated),i,43*,i,i,i
Cc1ccc(Nc2c(-c3ccc(N(C)C)cc3)nc3ncccn23)cc1,i,i,i,i,i
Cc1cc(OCC(=O)Nc2ccc(CN3CCOCC3)cc2)c2c(C)c(C)c(=O)oc2c1,i,i,i,i,i
NC(=O)c1nsc(C(=O)N(Cc2ccc(F)cc2)C(C(=O)NC2CCCC2)c2ccco2)c1N (configuration not stated),i,i,i,i,-7*
O=C(NCc1ccc(F)cc1)c1c2c(nc3ccccc13)CCN(Cc1ccccc1)C2,i,i,i,i,i
COC1=CC(=O)C[C@@H](C)[C@]12Oc1c(Cl)c(OC)cc(OC)c1C2=O,i,i,i,i,i
CCC(C)Sc1ccc([C@H]2N[C@@](Cc3ccccc3)(C(=O)OC)[C@H]3C(=O)N(CC)C(=O)[C@@H]23)cc1OC (some centres not stated),i,i,i,i,i
CCCCNC1c2ccccc2C(=O)N1Cc1ccccc1 (configuration not stated),i,i,i,i,i
Cc1nn(C(C)C)c(C)c1CN1CCCC(C(=O)c2cccc(OC(C)C)c2)C1 (configuration not stated),-8.2*,i,i,i,i
CC(C)(C)NCC(O)CON=C1c2ccccc2-c2ccccc21 (configuration not stated),i,i,10*,i,i
CCOC(=O)CC(=O)c1sc2c(c1N)c(=O)[nH]c(=O)n2-c1ccc(OC)cc1,i,i,i,i,i
O=C1CCN(CCc2ccccc2)CCN1[C@H](COc1ccccc1)Cc1ccccc1,i,67*,i,i,.
CN(Cc1cnn(C)c1)C(=O)c1ccc(OC2CCN(CCc3ccccc3)CC2)cc1,i,i,i,i,-6*
Cc1ccc(C(=O)NCC(=O)OCC(=O)Nc2ccccc2[N+](=O)[O-])cc1,i,i,i,i,i
CC1CCCN(CCCNC(=O)CCn2nc(-c3ccccc3)ccc2=O)C1 (configuration not stated),i,i,11*,i,i
Nc1c(Cl)cc(C2=NCCn3c2c2ccc(C(F)(F)F)cc2[n+]3[O-])cc1Cl,i,i,i,i,i
